We go through 5 compounds from paper PMC9173812 (Proceedings of the National Academy of Sciences of the …, 2022).

For series [1], the target named is T1, 5-HT7R (Homo sapiens, UniProt P34969). It is filed as cell-based. The following applies: 10 µM ligand, 2 to 60 min, Western blot. The essentials: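 HEK-293 cells stably expressing h5-HT7R were exposed to 10 µM ligand for 2 to 60 min, or to rising concentrations for 7 min. Lysates were run on 10% SDS-PAGE, transferred to PVDF and blocked in 5% milk in TBS-T (pH 7.4), then probed for phospho-ERK1/2. Bands were quantified by densitometry; three independent experiments, mean ± SEM.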

The target in series [2] is T1, 5-HT7R. The series can be described thus: cAMP accumulation. Format: cell-based. The following applies: ligand alone.
For series [3], the target named is T1, 5-HT7R. Format: cell-based. The essentials: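 HEK-293 cells stably expressing h5-HT7R, grown in DMEM with 10% dialyzed FCS and penicillin/streptomycin. Cells were preincubated with a 5-HT7R antagonist (10 µM, 10 min) or the PKA inhibitor H89 before 10 µM ligand. Lysates were read by AlphaScreen SureFire p-ERK1/2 and p-c-SRC kits, or by Western blot with densitometry. Three independent experiments; mean ± SEM.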

Series [4] concerns thermal nociception. Put plainly: Tail immersion test. Format: in vivo. As to conditions: 5 mg/kg s.c. Put shortly:
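Male mice (8–14 wk; C57BL/6 or 5-HT7R−/− on C57BL/6 background) received test compound 5 mg/kg by tail s.c. injection. Vehicle was 20% DMSO and 5% Tween 80 in PBS. Some groups were also given 5-HT7R antagonist 5 mg/kg i.p. Tail immersion latency in 50 ± 2 °C water was measured 10 min (T0) and 40 min (T30) post-injection.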

Series [5] can be described thus: Pharmacokinetic study in plasma and brain. It is filed as in vivo. The following applies: 5 mg/kg s.c., C57BL/6 mice.
The test system of series [6] is formalin-induced hindpaw licking. The series can be described thus: Formalin test. It is filed as in vivo. The following applies: rats, Serodolin 10 mg/kg s.c., morphine 4 mg/kg s.c.
The mark [7] stands for this setting: pretreatment, Serodolin 10 µM 7 min, AlphaScreen.

T1 sequence (P34969 1-432): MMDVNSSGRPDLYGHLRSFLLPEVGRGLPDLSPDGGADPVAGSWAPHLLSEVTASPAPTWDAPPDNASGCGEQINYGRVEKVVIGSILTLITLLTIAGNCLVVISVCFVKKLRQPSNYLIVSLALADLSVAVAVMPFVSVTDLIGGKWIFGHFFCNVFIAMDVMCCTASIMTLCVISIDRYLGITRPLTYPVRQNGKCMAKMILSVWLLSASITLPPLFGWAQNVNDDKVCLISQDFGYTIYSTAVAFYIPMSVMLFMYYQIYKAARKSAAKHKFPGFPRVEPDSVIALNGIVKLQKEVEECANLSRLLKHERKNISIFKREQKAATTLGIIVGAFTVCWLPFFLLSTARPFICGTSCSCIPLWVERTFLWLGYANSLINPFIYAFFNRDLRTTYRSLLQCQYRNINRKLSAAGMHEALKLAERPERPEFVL

`O=C1Nc2cccc3c2C1(CCCCN1CC=C(c2ccccc2)CC1)CCC3` (stereo not shown) [DR4004]: in series [1], the “induction of ERK phosphorylation” value was “none of them were able to induce ERK activation”.

On to `Cc1nn(C)c(C)c1-c1cccc(CCN(C)C)c1` [E55888], for which the “induction of ERK phosphorylation” value in series [1] is on record as “induce ERK phosphorylation”. Further, the “effect on cAMP when tested alone” value in series [2] is “induced a concentration-dependent accumulation of cAMP”. For the same compound, in series [3] (10 µM, 7 min, Western blot), the “phosphorylation of c-SRC kinase at Tyr416” value was “could not be observed after 5-CT or E55888 stimulation”. Besides, in series [4], the “antinociceptive effect in 5-HT7R KO mice” value is “did not exert any antinociceptive effect”. In addition, the “time after which compound is eliminated / undetectable in plasma and brain” value in series [5] came to 120 min. Further, the “maximum of detection in brain” value in series [5] (brain) turned out to be 1.4 ± 0.2 µg/mL. Moreover, the “maximum of detection in plasma” value in series [5] (plasma) is listed as 6.1 ± 0.5 µg/mL.

For `CC(C)(C)n1nc(-c2ccc(Cl)cc2)c2c(N)ncnc21` [PP2], in series [3] (setting [7]), the “block of Serodolin-induced ERK phosphorylation” value stood at 99% and the “block of Serodolin-induced c-SRC phosphorylation” value worked out at 100%.

Regarding `Nc1ncnc2c1cnn2-c1ccccc1` [PP3], in series [3] (pretreatment, AlphaScreen), the “effect on Serodolin-induced ERK and c-SRC phosphorylation” value was “inactive”.

For `CN1CC[C@]23c4c5ccc(O)c4O[C@H]2[C@@H](O)C=C[C@H]3[C@H]1C5` [morphine], in series [6] (0 to 5 min, not significant), the “inhibitory effect on licking, early phase (vs vehicle-treated group)” value is listed as −57%. For the same compound, in series [6] (17 to 27 min), the “inhibition of licking, late phase (vs vehicle-treated group)” value is −64%.
